ChEMBL document CHEMBL1131325, “Synthesis and antiviral evaluation of certain novel pyrazinoic acid C-nucleosides” (J Med Chem, 1998)

Legend:
Human alphaherpesvirus 1 = test: Compound was evaluated for the antiviral activity by their capacity to inhibit the replication of HSV-1 virus; format: functional, organism-based
How it was run: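 HSV-1 (KOS strain) ELISA in BSC-1 cells, 10 000 cells/well in MEM(E) + 10% calf serum, after overnight culture at 37 °C. Drug was added in quadruplicate with 100 pfu/well virus and incubated 3 days at 37 °C. Detection used HRP-conjugated rabbit anti-HSV-1 with TMB substrate, read at 450/570 nm. IC50 came from regression of % absorbance reduction vs. log concentration. Acyclovir was the positive control.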

KB = test: Cytotoxicity for the compound was determined by the inhibition of the growing KB cells.; format: functional, cell-based; settings: Homo sapiens
How it was run: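 KB cell growth was measured over two population doublings. Cells were plated at 3000–5000/well, cultured overnight, then compound was added in quadruplicate at 6–8 concentrations for 48 h at 37 °C in CO₂. Cells were fixed in 95% ethanol, stained with 0.1% crystal violet, eluted with 0.1 N HCl/ethanol and read at 570 nm. IC50 came from regression vs. log concentration. The positive control was 2-acetylpyridine thiosemicarbazone.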

Human betaherpesvirus 5 = test: Compound was evaluated for antiviral activity by their capacity to inhibit replication of HCMV virus; format: functional, organism-based
How it was run: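 Towne strain HCMV (plaque-purified isolate P₀) plaque reduction in HFF cells in 24-well dishes, ~100 pfu/cm² cell sheet. After adsorption, compound in growth medium was added at 4–8 concentrations in duplicate wells. Incubation was 10–12 days at 37 °C, then crystal violet fixation/staining and microscopic plaque counts. IC50 came from linear regression of % plaque reduction vs. log concentration. Ganciclovir served as positive control.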

HFF = test: Cytotoxicity for the compound was determined in uninfected stationary human foreskin fibroblasts (HFF) cells.; format: functional, cell-based
How it was run: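 Stationary HFF monolayers not affected by virus in the HCMV plaque assay were examined microscopically for cytotoxicity. Visual scoring was done at the time of plaque enumeration, after 10–12 days at 37 °C. IC50 came from regression against log concentration.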

| SMILES | IC50 (Human alphaherpesvirus 1) | IC50 (KB) | IC50 (Human betaherpesvirus 5) | IC50 (HFF) |
| --- | --- | --- | --- | --- |
| CCOc1nc(Cl)c(C(N)=O)nc1[C@@H]1O[C@H](CO)[C@@H](O)[C@H]1O | > 100 µM | > 100 µM | > 100 µM | > 100 µM |
| Nc1nc2c(ncn2COC(CO)CO)c(=O)[nH]1 [GANCICLOVIR] | 1.8 µM | > 100 µM |  | > 100 µM |
| CCOC(=O)c1nc([C@@H]2O[C@H](CO)[C@@H](O)[C@H]2O)c(N)nc1Cl | > 100 µM | > 100 µM | > 100 µM | > 100 µM |
| CCOC(=O)c1nc([C@@H]2O[C@H](CO)[C@@H](O)[C@H]2O)c(NC)nc1Cl | > 100 µM | > 100 µM | > 100 µM | > 100 µM |
| NC(=O)c1nc([C@@H]2O[C@H](CO)[C@@H](O)[C@H]2O)c(N)nc1Cl | > 100 µM | > 100 µM | > 100 µM | > 100 µM |
| COc1nc(Cl)c(C(N)=O)nc1[C@@H]1O[C@H](CO)[C@@H](O)[C@H]1O | > 100 µM | > 100 µM | > 100 µM | > 100 µM |
| OC[C@H]1O[C@@H](c2ncc(Cl)nc2Cl)[C@H](O)[C@@H]1O |  |  | 70 µM | > 100 µM |
| CCOC(=O)c1nc([C@@H]2O[C@H](CO)[C@@H](O)[C@H]2O)c(Cl)nc1Cl | 20 µM | 20 µM | 3.2 µM | 3.2 µM |
